rCAG RNA binder: molecules binding r(CAG) RNA repeats; r(CAG) RNA repeat, TO-PRO-1 dye displacement fluorescence; inhibition, % at 3 µM; 370,000 compounds, 1.3% hits;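 active = inhibition above the plate cutoff, the mean of all test compounds on that plate plus 3 SD, cut at about 35% in these data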;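 note: 0% = DMSO alone and 100% = 100 µM mitoxantrone as full dye displacement; higher means more dye released from RNA so lower well fluorescence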
HCV core dimer: HCV core protein dimerization inhibition | AID 1899 | 300,000 compounds, 0.33% hits | inhibition, % at 5 µM | TR-FRET GST/Flag-core106 dimerization, 1536-well;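 active = inhibition above the mean of all tested compounds plus 3 SD, set per screening campaign, cut at about 45% in these data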
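Assay system: tagged HCV core106 pair (GST and Flag); medium: KF-containing HEPES buffer, pH 7.45, DTT, CHAPS, BSA; also added: Eu donor and XL665 acceptor anti-tag antibodies; dosing: 5 µM single dose; timing: compound-protein-antibody incubation 4 h at 22.5 °C; signal: TR-FRET 671 and 617 nm emission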
NadD block: inhibitors of Staphylococcus aureus NadD; inhibition, % at 20 µM; purified NadD enzyme, colorimetric absorbance read-out; 360,000 compounds, 0.78% hits; in the data active = inhibition above about 26%
ABHD5 PLIN5 PPI: inhibitors of human ABHD5-perilipin-5 interaction. Q00G26+Q8WTS1. Split G. princeps luciferase complementation, luminescence, 4 h. inhibition, % at 4 µM. 360,000 compounds, 0.78% hits. AID 602281;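 active = inhibition above the mean inhibition across every tested compound plus 3 SD, cut at about 22% in these data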;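 note: 0% = DMSO only wells and the 100% control is not disclosed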
NadD inh conf: NadD (S. aureus) inhibition, single concentration confirmation; shares compounds with NadD block; purified S. aureus NadD, colorimetric enzyme assay; inhibition, % at 20 µM; 2,000 compounds, 13% hits; in the data active = inhibition mostly above about 42%, no sharp cut-off; inactive = mostly below about 42%
rCAG bind conf: r(CAG) RNA repeat binding, confirmation; shares compounds with rCAG RNA binder; TO-PRO-1 dye displacement fluorescence; inhibition, % at 3 µM; 4,300 compounds, 70% hits;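 active = inhibition above a per-plate cutoff, the mean inhibition of sample wells plus 3 SD, cut at about 35% in these data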;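 note: loss of TO-PRO-1 fluorescence as compound displaces dye from 1x1 AA loop RNA; 0% = DMSO only wells and 100% = 100 µM mitoxantrone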
DNA CAG counter: counter-screen for rCAG RNA binders: DNA CAG dye complex inhibitors | inhibition, % at 3 µM | shares compounds with rCAG RNA binder | 4,300 compounds, 94% hits | d(CAG) DNA oligo TO-PRO-1 dye displacement, fluorescence | AID 652068;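 active = inhibition above its plate's cutoff, the mean test-well inhibition plus 3 SD, cut at about 4.8% in these data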;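 note: 0% = DNA dye mix with DMSO and 100% = 100 µM mitoxantrone; hits displace the dye from DNA and so lower well fluorescence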
DNA CAG DR: counter-screen for rCAG binders: inhibitors of DNA CAG TO-PRO-1 complex; IC50, µM; shares compounds with rCAG RNA binder; AID 686960; DNA CAG/GTC duplex TO-PRO-1 dye displacement fluorescence; 250 compounds, 20% hits; in the data active = IC50 below about 10 µM
An asterisk follows results filed as active; / = not tested or not shown; ! = not confirmed by another sample. Compounds with a hit are over-represented: about 2.6% of the library has one in this group of screens.

SMILES	rCAG RNA binder	HCV core dimer	NadD block	ABHD5 PLIN5 PPI	NadD inh conf	rCAG bind conf	DNA CAG counter	others
C[N+]1=C(N)NC2=C3CCCCC3n3c(=O)n(-c4ccccc4)c(=O)n3C2C1 (configuration not stated)	9	/	/	/	/	/	/
COc1ccc(S(=O)(=O)N2CCN(CC(=O)c3c(N)n(C)c(=O)n(C)c3=O)CC2)cc1OC	0	/	-2	-2	/	/	/
O=C(CCCN1C(=O)C(=Cc2ccc3c(c2)OCO3)SC1=S)Nc1ccc(C(=O)O)c(O)c1	77*	/	25	16	/	78*	45*
O=C1OC(c2cccs2)=N/C1=C\c1ccc(-c2cccc(Cl)c2)o1	49*	21	46*	-1	8	40*	12*	DNA CAG DR=>30
O=C(COC(=O)c1cc(-c2ccco2)nc2ccccc12)NCc1ccc2c(c1)OCO2	38*	36	43*	1	-4	15	8.0*
COc1ccccc1/C=C/C=C1N=C(/C=C/c2ccc(Cl)cc2)OC/1=O	54*	43	32*	-2	-3	37*	10*
O=CNc1cc(-c2ccoc2)cn2c(-c3ccc(F)cc3)cnc12	25	/	13	13	/	/	/
Cc1cc(C)c(S(=O)(=O)Nc2cc(SCC(=O)O)c(O)c3ccccc23)cc1C	/	-9	/	/	/	/	/
O=C(Nc1sc2c(c1C(=O)O)CCC2)c1cccc(Cl)c1	74*	2	-4	-4	/	53*	15*
CCOc1ccc(N=C2SC(C(=O)Nc3ccccc3C#N)C(N)=C2C(=O)Nc2ccc(Cl)cc2)cc1 (configuration not stated)	39*	55*	31*	-2	6	28	17*
COc1ccc(-c2nn(-c3ccccc3)cc2C(=O)NC(=S)NNC(=O)c2ccncc2)cc1	56*	4	58*	-20	38	55*	20*
CCc1nc2ccc(C(=O)N(C)C(C)C)cn2c1N(CC)Cc1cccc(Br)c1	-2	/	3	12	/	/	/
COc1ccccc1OCC(=O)Nc1ccc(NC(=O)COc2ccccc2OC)cc1	3	6	3	8	/	/	/
CC(C)Cn1c(N)c(C(=O)COC(=O)c2cc(-c3ccco3)nc3ccccc23)c(=O)n(C)c1=O	41*	54*	53*	15	20	39*	20*
Cc1ccc(CNc2nc(NCc3ccccc3)nc3ccsc23)c(C)c1	2	/	18	5	/	/	/
O=C(NNC(=S)Nc1ccc(Cl)c(Cl)c1)c1cccc([N+](=O)[O-])c1	79*	3	7	-11	/	79*	33*
C[C@H]1COc2cc(Br)ccc2S(=O)(=O)N1Cc1cn(CCC2OCCO2)nn1	1	/	/	/	/	/	/
O=C(O)c1ccc(Cl)cc1Nc1nc2cc(Cl)ccc2o1	73*	1	-1	-6	/	84*	62*
COc1cc([C@@H]2CC=C(C(=O)O)[C@H](c3ccc(F)cc3)N2S(=O)(=O)c2ccc(C)cc2)cc(OC)c1OC	30	12	-1	-12	/	/	/
O=[N+]([O-])c1cccc(-c2cc(-c3cc(Br)ccc3O)[nH]n2)c1	37*	-1	38*	-6	4	27	16*
CC(C)C[C@@H](CN1CCCC1CN1C(=S)NC[C@@H]1Cc1ccc(O)cc1)N1C[C@H](Cc2ccc(O)cc2)N(CC2CCCCCC2)C1=S (some centres not stated)	18	/	55*	-14	36	/	/
CCOC(=O)C1=C(C)N(c2ccccc2)C(=O)/C1=C\c1ccco1	3	4	-6	6	/	/	/
Cc1ccc(S(=O)(=O)NN2C(=O)/C(=C/c3ccc(F)cc3)SC2=S)cc1	26	-2	11	-3	/	/	/
CN(C)c1cccc(/C=C2\CC3(OC(=O)c4ccc(Cl)cc4)CCCN2C3)c1 (configuration not stated)	8	/	/	/	/	/	/
CCCCNc1cccc2c1S(=O)(=O)N[C@@H](Cc1ccccc1)CO2	2	/	/	/	/	/	/
SMILES	rCAG RNA binder	HCV core dimer	NadD block	ABHD5 PLIN5 PPI	NadD inh conf	rCAG bind conf	DNA CAG counter	others
COCCNC(=O)Nc1ccc2c(c1)N(C)C(=O)c1ccccc1S2	2	3	-7	7	/	/	/
O=C(Nc1ccccc1)c1nc[nH]c1C(=O)NCCCCCCNC(=O)c1[nH]cnc1C(=O)Nc1ccccc1	12	/	32*	3	-1	/	/
O=S(=O)(Nc1nccs1)c1ccc(Nc2nnc(-c3ccccc3)c3ccccc23)cc1	54*	19	64*	11	62*	65*	27*
CC1CCc2c(sc(Nc3nc4c(F)cccc4s3)c2C(N)=O)C1 (configuration not stated)	42*	0	36*	3	8	26	14*
O=C(OC12CCCN(C1)/C(=C/c1ccccc1)C2)c1ccc(Cl)cc1 (configuration not stated)	3	/	/	/	/	/	/
O=C(N/N=C/C=C/c1ccccc1[N+](=O)[O-])c1cc(-c2cccnc2)nc2ccccc12	8	6	22	2	/	/	/
O=C(N1CCOCC1)N1CC[C@H]2[C@H](CCCN2Cc2cc(F)cc(F)c2)C1	0	/	/	/	/	/	/
O=S(=O)(/N=C(/Nc1ccc(Cl)c(S(=O)(=O)Nc2ccccc2Cl)c1)c1ccc(F)cc1)c1ccccc1	66*	20	41*!	8	55*	71*	26*	DNA CAG DR=>30
CC(C)c1ccc(OCC(=O)Nc2cccc(C(=O)Nc3ccccc3C(=O)O)c2)cc1	82*	17	11	-7	/	88*	63*
O=C(Nc1cc(S(=O)(=O)N2CCCCC2)ccc1O)c1ccccc1NS(=O)(=O)c1ccc(F)c(F)c1	85*	13	10	-12	/	88*	64*
CCN(CC)C(=O)c1ccc2c(c1)NC(=O)C(C)(C)O2	3	/	/	/	/	/	/
CC(C)CC(=O)[C@@H](O)Cc1ccc(O)cc1	0	/	-2	-1	/	/	/
Cn1nnnc1Sc1ncnc2scc(-c3ccc(Br)cc3)c12	5	/	0	16	/	/	/
CCNc1ccc(Br)cc(C(=O)/C=C/c2ccc3c(c2)OCO3)c1=O	39*	58*	52*	19	25	36*	18*
COc1ccc(CNCC#Cc2ccc(C(F)(F)F)cc2)c(OC)c1	1	/	/	/	/	/	/
CC(C)C[C@H]1CN([C@@H](Cc2ccc(O)cc2)CN2CCC[C@H]2CN2C(=O)C(=O)NC[C@@H]2Cc2ccccc2)C(=O)C(=O)N1CC1CCCCCC1	7	/	30*	2	35	/	/

Source: PubChem BioAssay (several laboratories)
